According to ChEMBL document CHEMBL5661976 (Cancer Res, 2007):
Calls of active or inactive are those of the source. The calls are words filed in the database; no cut-off is given here.

What was measured:
BaF3 [1] = assay: cells; assay type: functional, cell-based; conditions: Mus musculus, BaF3, 72 h
[2] = Inhibition of recombinant p70S6K (unknown origin); set-up: species or system Homo sapiens
BaF3 [3] = assay: cells; assay type: functional, cell-based; conditions: Mus musculus, BaF3, 72 h; remark: listed apart in the source
BaF3 [4] = assay: cells; assay type: functional, cell-based; conditions: Mus musculus, BaF3, 72 h; remark: listed apart in the source
Casein kinase I = assay: Inhibition of recombinant CK1 (unknown origin); assay type: protein assay, Homo sapiens
[5] = Inhibition of recombinant Akt (unknown origin); set-up: species or system Homo sapiens
HCC827 [6] = conditions: Homo sapiens, dose 1-10000 nmol/L, time 12.0 hrs
HCC827 [7] = assay: cells; assay type: functional, cell-based; conditions: Homo sapiens, HCC827, 72 h
[8] = biological target: Serine/threonine-protein kinase Nek6 (Homo sapiens, UniProt Q9HC98); assay: Inhibition of recombinant NEK6 (unknown origin)
[9] = biological target: Mitogen-activated protein kinase 12 (Homo sapiens, UniProt P53778); assay: Inhibition of recombinant SAPK3/p38gamma (unknown origin)
HCC827 [10] = assay: cells; assay type: functional, cell-based; conditions: Homo sapiens, HCC827, 72 h; remark: listed apart in the source
[11] = biological target: Serine/threonine-protein kinase Nek2 (Homo sapiens, UniProt P51955); assay: Inhibition of recombinant NEK2a (unknown origin)
HCC827 [12] = assay: Antitumor activity against human HCC827 cells expressing EGFR Del/T790M mutant xenografted in nude mouse assessed as inhibition of tumor growth at 10 mg/kg/day, po administered for 95 days and measured thrice weekly; assay type: functional, organism-based; conditions: time 95.0 day
Method in brief: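 Nu/nu mice under 2% isoflurane/oxygen inoculated s.c. in lower-right flank with 5 × 10^6 HCC827-GFP or HCC827-Del/T790M cells in 0.2 mL PBS; randomized at mean tumor 400 to 500 mm3. Daily oral gavage 10 mg/kg/d; caliper volume = length × width² × 0.52; body weight monitored daily; ended when control tumors reached 2000 mm3.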

[13] = Inhibition of recombinant PDGF (unknown origin); set-up: species or system Homo sapiens
BaF3 [14] = assay: cells; assay type: functional, cell-based; conditions: Mus musculus, BaF3, 72 h; remark: listed apart in the source
[15] = biological target: Insulin-like growth factor 1 receptor (Homo sapiens, UniProt P08069); assay: Inhibition of recombinant IGF1R (unknown origin)
[16] = biological target: Dual specificity mitogen-activated protein kinase kinase 1 (Homo sapiens, UniProt Q02750); assay: Inhibition of recombinant MEK1 (unknown origin)
[17] = biological target: MAP kinase-activated protein kinase 5 (Homo sapiens, UniProt Q8IW41); assay: Inhibition of recombinant PRAK (unknown origin)
[18] = biological target: Receptor tyrosine-protein kinase erbB-2 (Mus musculus, UniProt P70424); assay: Inhibition of ERBB2 expressed in mouse NIH3T3 cells; assay type: cell-based
NCI-H3255 [19] = assay: cells; assay type: functional, cell-based; conditions: Homo sapiens, NCI-H3255, 72 h
[20] = biological target: Glycogen synthase kinase-3 beta (Homo sapiens, UniProt P49841); assay: Inhibition of recombinant GSK3b (unknown origin)
BaF3 [21] = assay: cells; assay type: functional, cell-based; conditions: Mus musculus, BaF3, 72 h; remark: listed apart in the source
PC-9 = assay: cells; assay type: functional, cell-based; conditions: Homo sapiens, PC-9, 72 h
Casein kinase 2 = Casein kinase 2 (Homo sapiens, UniProt P67870+P68400+P19784+Q8NEV1); assay: Inhibition of recombinant CK2 (unknown origin); assay type: protein assay
BaF3 [22] = assay: cells; assay type: functional, cell-based; conditions: Mus musculus, BaF3, 72 h; remark: listed apart in the source
HCC827 [23] = assay: cells; assay type: functional, cell-based; conditions: Homo sapiens, HCC827, 72 h; remark: listed apart in the source
HCC4006 = assay: cells; assay type: functional, cell-based; conditions: Homo sapiens, HCC4006, 72 h
BaF3 [24] = assay: cells; assay type: functional, cell-based; conditions: Mus musculus, BaF3, 72 h; remark: listed apart in the source
BaF3 [25] = assay: cells; assay type: functional, cell-based; conditions: Mus musculus, BaF3, 72 h; remark: listed apart in the source
BaF3 [26] = assay: cells; assay type: functional, cell-based; conditions: Mus musculus, BaF3, 72 h; remark: listed apart in the source
NIH3T3 [27] = conditions: Mus musculus, dose 1-10000 nmol/L, time 6.25 hrs
Wee1-like protein kinase = Wee1-like protein kinase (Homo sapiens, UniProt P30291); assay: Inhibition of recombinant Wee1 (unknown origin)
cells = assay type: functional, cell-based; conditions: Homo sapiens, NCI-H3255GR, 72 h
[28] = Inhibition of recombinant Bir Kinase (unknown origin); set-up: species or system Homo sapiens
[29] = Inhibition of recombinant CDK2/Cyclin A (unknown origin); set-up: species or system Homo sapiens
[30] = biological target: Mitogen-activated protein kinase 8 (Homo sapiens, UniProt P45983); assay: Inhibition of recombinant SAPK1c (unknown origin)
NCI-H3255 [31] = assay: cells; assay type: functional, cell-based; conditions: Homo sapiens, NCI-H3255, 72 h; remark: listed apart in the source
NCI-H441 = assay: cells; assay type: functional, cell-based; conditions: Homo sapiens, NCI-H441, 72 h
HCC827 [32] = assay: cells; assay type: functional, cell-based; conditions: Homo sapiens, HCC827, 72 h; remark: listed apart in the source
NIH3T3 [33] = assay: Inhibition of ERBB2 Ins774YVMA mutant (unknown origin) expressed in mouse NIH3T3 cells assessed as inhibition of ERBB2 phosphorylation at 100 to 10000 nmol/L incubated for 6 hrs by Western blotting analysis; assay type: cell-based; conditions: dose 100-10000 nmol/L
NCI-H3255 [34] = assay: Induction of apoptosis in human NCI-H3255 cells assessed as increase in cleavage of PARP at 1 micromol/L incubated for 72 hrs by Western blotting analysis; assay type: functional, cell-based; conditions: dose 1.0 µmol/L

Chain of Dual specificity mitogen-activated protein kinase kinase 1 (Q02750 whole entry): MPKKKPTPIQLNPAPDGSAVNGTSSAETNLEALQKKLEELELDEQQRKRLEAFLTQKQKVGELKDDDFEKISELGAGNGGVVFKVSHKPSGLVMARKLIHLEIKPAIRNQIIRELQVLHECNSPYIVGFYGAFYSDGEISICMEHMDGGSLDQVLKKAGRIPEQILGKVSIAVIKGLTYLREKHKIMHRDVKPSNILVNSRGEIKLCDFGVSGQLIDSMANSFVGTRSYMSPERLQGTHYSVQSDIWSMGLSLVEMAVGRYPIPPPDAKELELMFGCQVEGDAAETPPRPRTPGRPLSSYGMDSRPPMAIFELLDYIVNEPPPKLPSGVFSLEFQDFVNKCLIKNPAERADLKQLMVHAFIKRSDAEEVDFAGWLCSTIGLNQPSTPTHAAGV
Chain of Mitogen-activated protein kinase 12 (P53778 whole entry): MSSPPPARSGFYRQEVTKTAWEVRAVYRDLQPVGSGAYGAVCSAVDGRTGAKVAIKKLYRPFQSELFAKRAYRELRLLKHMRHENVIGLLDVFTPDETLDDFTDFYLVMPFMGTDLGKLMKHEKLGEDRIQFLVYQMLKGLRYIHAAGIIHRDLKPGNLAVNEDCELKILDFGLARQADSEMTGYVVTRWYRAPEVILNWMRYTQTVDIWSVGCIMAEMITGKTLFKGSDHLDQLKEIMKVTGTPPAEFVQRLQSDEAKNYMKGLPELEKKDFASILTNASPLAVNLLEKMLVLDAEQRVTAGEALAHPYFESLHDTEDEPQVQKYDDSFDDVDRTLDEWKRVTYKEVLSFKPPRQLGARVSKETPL
Chain of MAP kinase-activated protein kinase 5 (Q8IW41 whole entry): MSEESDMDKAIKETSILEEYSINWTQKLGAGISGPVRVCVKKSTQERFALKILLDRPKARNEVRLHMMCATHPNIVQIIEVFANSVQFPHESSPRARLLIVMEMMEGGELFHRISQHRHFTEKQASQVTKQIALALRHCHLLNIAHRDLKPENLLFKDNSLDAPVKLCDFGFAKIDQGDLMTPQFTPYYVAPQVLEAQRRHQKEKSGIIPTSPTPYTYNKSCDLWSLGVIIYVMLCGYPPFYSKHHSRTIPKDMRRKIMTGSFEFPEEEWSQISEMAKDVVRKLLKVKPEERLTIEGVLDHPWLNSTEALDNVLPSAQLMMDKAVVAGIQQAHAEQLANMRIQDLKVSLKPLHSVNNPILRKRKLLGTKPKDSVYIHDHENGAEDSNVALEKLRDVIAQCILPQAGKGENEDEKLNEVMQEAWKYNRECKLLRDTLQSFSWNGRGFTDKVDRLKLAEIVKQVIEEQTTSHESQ
Chain of Serine/threonine-protein kinase Nek6 (Q9HC98 whole entry): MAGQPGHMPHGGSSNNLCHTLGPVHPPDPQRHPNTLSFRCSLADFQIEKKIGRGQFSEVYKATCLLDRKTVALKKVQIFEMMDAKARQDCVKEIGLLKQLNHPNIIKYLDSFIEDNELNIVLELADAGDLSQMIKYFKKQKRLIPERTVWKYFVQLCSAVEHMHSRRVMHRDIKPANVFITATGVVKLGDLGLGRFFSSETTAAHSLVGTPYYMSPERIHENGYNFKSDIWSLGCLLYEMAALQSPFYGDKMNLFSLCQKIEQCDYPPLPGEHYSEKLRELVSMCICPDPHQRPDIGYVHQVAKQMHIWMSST
Chain of Receptor tyrosine-protein kinase erbB-2 (P70424 whole entry): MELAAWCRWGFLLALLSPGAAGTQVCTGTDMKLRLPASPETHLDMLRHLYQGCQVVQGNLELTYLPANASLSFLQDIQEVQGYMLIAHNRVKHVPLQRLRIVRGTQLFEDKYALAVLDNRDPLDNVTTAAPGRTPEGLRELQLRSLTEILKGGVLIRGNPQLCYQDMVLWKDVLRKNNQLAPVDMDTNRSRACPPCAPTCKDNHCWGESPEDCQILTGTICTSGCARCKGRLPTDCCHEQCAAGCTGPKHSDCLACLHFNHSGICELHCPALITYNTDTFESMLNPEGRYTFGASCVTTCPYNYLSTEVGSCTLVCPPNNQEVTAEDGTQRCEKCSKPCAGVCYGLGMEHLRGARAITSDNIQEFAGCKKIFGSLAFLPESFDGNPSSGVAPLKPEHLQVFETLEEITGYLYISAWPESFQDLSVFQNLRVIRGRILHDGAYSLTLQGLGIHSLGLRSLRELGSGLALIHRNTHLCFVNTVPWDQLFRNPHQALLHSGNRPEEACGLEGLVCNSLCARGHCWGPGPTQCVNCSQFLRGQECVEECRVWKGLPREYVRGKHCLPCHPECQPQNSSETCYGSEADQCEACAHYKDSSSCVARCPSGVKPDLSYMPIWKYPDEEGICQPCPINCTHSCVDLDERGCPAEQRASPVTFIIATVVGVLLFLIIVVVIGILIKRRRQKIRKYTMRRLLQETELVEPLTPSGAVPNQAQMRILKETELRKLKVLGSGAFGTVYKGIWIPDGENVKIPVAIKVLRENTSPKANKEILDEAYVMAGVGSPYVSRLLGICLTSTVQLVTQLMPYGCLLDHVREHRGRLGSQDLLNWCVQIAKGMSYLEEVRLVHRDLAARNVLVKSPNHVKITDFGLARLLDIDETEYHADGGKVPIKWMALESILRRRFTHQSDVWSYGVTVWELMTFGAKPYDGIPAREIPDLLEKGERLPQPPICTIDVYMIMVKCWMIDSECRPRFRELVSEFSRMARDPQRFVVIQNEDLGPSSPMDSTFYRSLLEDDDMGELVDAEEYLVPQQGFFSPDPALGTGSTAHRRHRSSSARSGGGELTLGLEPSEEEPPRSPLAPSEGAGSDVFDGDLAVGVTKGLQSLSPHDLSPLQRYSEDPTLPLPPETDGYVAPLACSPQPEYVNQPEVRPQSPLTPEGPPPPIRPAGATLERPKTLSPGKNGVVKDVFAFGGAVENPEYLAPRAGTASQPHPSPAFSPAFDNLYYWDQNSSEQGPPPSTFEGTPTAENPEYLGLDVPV
Chain of Serine/threonine-protein kinase Nek2 (P51955 whole entry): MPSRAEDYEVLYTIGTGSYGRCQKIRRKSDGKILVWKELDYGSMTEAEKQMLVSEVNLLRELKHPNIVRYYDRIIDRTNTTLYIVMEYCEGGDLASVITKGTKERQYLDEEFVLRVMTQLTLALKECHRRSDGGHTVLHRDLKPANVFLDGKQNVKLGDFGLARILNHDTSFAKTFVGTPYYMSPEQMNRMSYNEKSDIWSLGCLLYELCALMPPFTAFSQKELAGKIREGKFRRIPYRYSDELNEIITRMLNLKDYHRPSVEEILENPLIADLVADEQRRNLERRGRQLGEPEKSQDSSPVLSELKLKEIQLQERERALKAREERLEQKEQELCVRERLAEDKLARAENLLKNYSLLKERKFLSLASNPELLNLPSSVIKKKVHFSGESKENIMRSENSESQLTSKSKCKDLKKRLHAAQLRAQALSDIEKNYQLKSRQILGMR
Chain of Wee1-like protein kinase (P30291 whole entry): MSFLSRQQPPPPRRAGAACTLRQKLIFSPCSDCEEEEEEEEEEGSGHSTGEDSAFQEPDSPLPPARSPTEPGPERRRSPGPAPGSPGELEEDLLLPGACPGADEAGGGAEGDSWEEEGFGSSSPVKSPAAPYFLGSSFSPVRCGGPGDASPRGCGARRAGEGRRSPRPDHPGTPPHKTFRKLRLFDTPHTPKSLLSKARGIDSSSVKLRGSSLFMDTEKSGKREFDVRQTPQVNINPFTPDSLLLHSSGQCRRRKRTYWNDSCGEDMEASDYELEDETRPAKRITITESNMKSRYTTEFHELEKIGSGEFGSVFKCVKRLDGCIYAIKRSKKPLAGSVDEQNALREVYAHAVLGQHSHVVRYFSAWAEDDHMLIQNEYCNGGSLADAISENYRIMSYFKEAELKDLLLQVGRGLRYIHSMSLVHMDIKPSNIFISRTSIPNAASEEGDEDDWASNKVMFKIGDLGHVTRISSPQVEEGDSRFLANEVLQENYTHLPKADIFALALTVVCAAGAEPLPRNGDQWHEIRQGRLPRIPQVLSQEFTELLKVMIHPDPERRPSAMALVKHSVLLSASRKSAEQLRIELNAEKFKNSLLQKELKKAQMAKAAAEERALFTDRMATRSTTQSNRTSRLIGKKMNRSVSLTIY
Chain of Mitogen-activated protein kinase 8 (P45983 whole entry): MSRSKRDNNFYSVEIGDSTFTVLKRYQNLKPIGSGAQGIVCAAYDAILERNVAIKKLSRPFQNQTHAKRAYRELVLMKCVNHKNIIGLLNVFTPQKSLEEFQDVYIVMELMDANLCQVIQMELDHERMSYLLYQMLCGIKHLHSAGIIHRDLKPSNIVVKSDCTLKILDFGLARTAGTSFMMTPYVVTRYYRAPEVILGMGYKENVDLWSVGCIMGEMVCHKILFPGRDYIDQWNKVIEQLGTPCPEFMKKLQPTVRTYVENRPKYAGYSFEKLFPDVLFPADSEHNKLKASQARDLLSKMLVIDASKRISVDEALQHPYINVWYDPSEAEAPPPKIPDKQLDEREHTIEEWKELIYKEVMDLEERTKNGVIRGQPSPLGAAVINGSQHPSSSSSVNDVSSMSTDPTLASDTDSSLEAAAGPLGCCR
Chain of Glycogen synthase kinase-3 beta (P49841 whole entry): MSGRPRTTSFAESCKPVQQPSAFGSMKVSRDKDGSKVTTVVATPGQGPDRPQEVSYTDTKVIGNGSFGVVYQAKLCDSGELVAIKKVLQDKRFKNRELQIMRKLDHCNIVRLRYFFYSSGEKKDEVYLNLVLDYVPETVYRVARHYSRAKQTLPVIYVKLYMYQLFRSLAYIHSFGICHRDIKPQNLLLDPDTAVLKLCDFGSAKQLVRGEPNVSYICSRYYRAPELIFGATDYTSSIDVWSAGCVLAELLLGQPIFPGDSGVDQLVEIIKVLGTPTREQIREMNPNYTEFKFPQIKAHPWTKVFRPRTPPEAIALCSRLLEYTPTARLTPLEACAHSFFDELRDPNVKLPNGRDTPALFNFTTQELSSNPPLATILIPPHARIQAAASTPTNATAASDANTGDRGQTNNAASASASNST

IC50 (BaF3 [1]): 1.9 nM | IC50 [2]: > 10 µM | IC50 (BaF3 [3]): 240 nM | IC50 (BaF3 [4]): 160 nM | IC50 (Casein kinase I): > 10 µM | IC50 [5]: > 40 µM | IC50 (HCC827 [7]): 14 nM | IC50 [8]: > 10 µM | IC50 [9]: > 10 µM | IC50 (HCC827 [10]): 61 nM | IC50 [11]: > 10 µM | IC50 [13]: > 10 µM | IC50 (BaF3 [14]): 330 nM | IC50 [15]: > 40 µM | IC50 [16]: > 40 µM | IC50 [17]: > 10 µM | IC50 [18]: 41 nM | IC50 (NCI-H3255 [19]): 137 nM | IC50 [20]: > 10 µM | IC50 (BaF3 [21]): 1.4 nM | IC50 (PC-9): 2 nM | IC50 (Casein kinase 2): > 10 µM | IC50 (BaF3 [22]): 300 nM | IC50 (HCC827 [23]): 83 nM | IC50 (HCC4006): 4 nM | IC50 (BaF3 [24]): 1.2 nM | IC50 (BaF3 [25]): 140 nM | IC50 (BaF3 [26]): 2.6 nM | IC50 (Wee1-like protein kinase): > 10 µM | IC50 (cells): 119 nM | IC50 [28]: > 40 µM | IC50 [29]: > 40 µM | IC50 [30]: > 10 µM | IC50 (NCI-H3255 [31]): 1620 nM | IC50 (NCI-H441): 4 µM | IC50 (HCC827 [32]): 3 nM
SMILES: COc1cc2ncnc(Nc3ccc(F)c(Cl)c3)c2cc1NC(=O)/C=C/CN1CCCCC1 [DACOMITINIB ANHYDROUS]
inhibition (HCC827 [6]): Active | Activity (HCC827 [12]): Active | inhibition (NIH3T3 [27]): Active | inhibition (NIH3T3 [33]): Active | Activity (NCI-H3255 [34]): Active
